Source: ChEMBL document CHEMBL4428054, “Synthesis of Fluorescent Binaphthyl Amines That Bind c-MYC G-Quadruplex DNA and Repress c-MYC Expression” (J Med Chem, 2016)
Calls of active or inactive are those of the source. The rule behind the calls is not given here.

Tests used:
[1] = system: HeLa; test: Cell cycle arrest in human HeLa cells assessed as accumulation at S phase at 5 uM incubated for 24 hrs by propidium iodide staining based flow cytometry (reference value: 10.8%); format: functional
[2] = system: HeLa; test: Induction of apoptosis in human HeLa cells assessed as late apoptotic cells level at 5 uM incubated for 24 hrs by Annexin V-FITC staining based flow cytometry (reference value: 0.8%); format: functional
[3] = biological target: Quadruplex DNA; test: Binding affinity to pre-annealed c-KIT1 G-quadruplex (unknown origin) in 100 mM KCl, 10 mM Tris.HCl at pH 7.4 by fluorescence spectroscopy relative to untreated control; format: nucleic-acid assay, unidentified
Summary of the method: (§1)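 Fluorescence titration in 100 mM KCl, 10 mM Tris·HCl, pH 7.4. Excitation was 350 nm and emission was read at the 430 nm maximum. Ligand (1 μM for c-MYC) was titrated with increasing quadruplex or ds DNA, up to 20 equiv. Change in intensity was scored, and Kd was derived from the titration curves.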

[4] = system: unidentified; test: Selectivity for 5'-FAM and 3'-TAMRA-labeled c-MYC G-quadruplex (unknown origin) over 5'-FAM and 3'-TAMRA-labeled k-RAS G-quadruplex (unknown origin)
[5] = biological target: Quadruplex DNA; test: Binding affinity to pre-annealed c-MYC G-quadruplex (unknown origin) in 100 mM KCl, 10 mM Tris.HCl at pH 7.4 by fluorescence spectroscopy relative to untreated control; format: nucleic-acid assay, unidentified; summary of the method: as §1
[6] = Selectivity for 5'-FAM and 3'-TAMRA-labeled c-MYC G-qudaruplex (unknown origin) over 5'-FAM and 3'-TAMRA-labeled c-KIT1 G-qudaruplex (unknown origin)
[7] = system: Quadruplex DNA; test: Stabilization of 5'-FAM and 3'-TAMRA-labeled c-MYC G-quadruplex (unknown origin) assessed as change in melting temperature at 1 uM in presence of 100 nM to 10 uM dsDNA by FRET assay; format: nucleic-acid assay; conditions: unidentified
[8] = system: dsDNA; test: Stabilization of 5'-FAM and 3'-TAMRA-labeled dsDNA (unknown origin) assessed as change in melting temperature at 5 uM by FRET assay; format: nucleic-acid assay
Summary of the method: (§2)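 FRET melting of dual-labelled (5′-FAM/3′-TAMRA) promoter quadruplexes or duplex in 60 mM potassium cacodylate buffer, pH 7.4. ΔTm is taken against ligand-free Tm. The ligand was tested across a concentration series. Maximum measurable Tm is 93 °C.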

[9] = biological target: Quadruplex DNA; test: Binding affinity to pre-annealed c-MYC G-quadruplex (unknown origin) in 10 mM Tris.HCl buffer containing 100 mM KCl at pH 7.4 by UV/Visible spectroscopy; format: nucleic-acid assay, unidentified
Summary of the method: (§3)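 UV–vis titration of 20 μM ligand with preannealed c-MYC quadruplex (0–1.4 equiv) in 100 mM KCl, 10 mM Tris·HCl, pH 7.4. Hypochromicity was followed at the 362 nm ligand band, because the 298 nm band overlaps DNA absorbance. Kd was fitted with the Hill 1 equation.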

[10] = system: Quadruplex DNA; test: Stabilization of 5'-FAM and 3'-TAMRA-labeled c-KIT1 G-quadruplex (unknown origin) assessed as change in melting temperature at 1 uM by FRET assay; format: nucleic-acid assay; conditions: unidentified; summary of the method: as §2
[11] = system: HeLa; test: Induction of apoptosis in human HeLa cells assessed as necrotic cells level at 5 uM incubated for 24 hrs by Annexin V-FITC staining based flow cytometry (reference value: 0.1%); format: functional
[12] = system: Quadruplex DNA; test: Stabilization of 5'-FAM and 3'-TAMRA-labeled k-RAS G-quadruplex (unknown origin) assessed as change in melting temperature at 1 uM in presence of 100 nM to 10 uM dsDNA by FRET assay; format: nucleic-acid assay; conditions: unidentified
[13] = system: Quadruplex DNA; test: Stabilization of 5'-FAM and 3'-TAMRA-labeled c-KIT2 G-quadruplex (unknown origin) assessed as change in melting temperature at 1 uM by FRET assay; format: nucleic-acid assay; conditions: unidentified; summary of the method: as §2
[14] = system: HeLa; test: Induction of apoptosis in human HeLa cells assessed as viable cell level at 5 uM incubated for 24 hrs by Annexin V-FITC staining based flow cytometry; format: functional
[15] = system: Quadruplex DNA; test: Effect on parallel topology of c-MYC G-quadruplex (unknown origin) at 0 to 5 equivalent by CD spectroscopy; format: nucleic-acid assay; conditions: unidentified
[16] = system: dsDNA; test: Binding affinity to dsDNA (unknown origin) in 10 mM Tris.HCl buffer containing 100 mM KCl at pH 7.4 by UV/Visible spectroscopy; format: nucleic-acid assay
[17] = system: Quadruplex DNA; test: Binding affinity to c-MYC G-quadruplex (unknown origin) assessed as induction of chemical shift perturbations of imino protons by 1H-NMR spectroscopy; format: nucleic-acid assay; conditions: unidentified
Summary of the method: (§4)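 1D 1H NMR of c-MYC quadruplex DNA at different ligand:DNA ratios, monitoring imino and aromatic regions against partial signal assignments. Chemical shift perturbation or line broadening was noted separately at ratios below 1 and at ratios of 1 or above.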

[18] = biological target: Quadruplex DNA; test: Binding affinity to pre-annealed c-KIT2 G-quadruplex (unknown origin) in 100 mM KCl, 10 mM Tris.HCl at pH 7.4 by fluorescence spectroscopy relative to untreated control; format: nucleic-acid assay, unidentified; summary of the method: as §1
[19] = system: dsDNA; test: Binding affinity to 20 equivalents of dsDNA (unknown origin) in 100 mM KCl, 10 mM Tris.HCl at pH 7.4 by fluorescence spectroscopy relative to untreated control; format: nucleic-acid assay; summary of the method: as §1
[20] = system: HeLa; test: Induction of apoptosis in human HeLa cells assessed as early apoptotic cells level at 5 uM incubated for 24 hrs by Annexin V-FITC staining based flow cytometry (reference value: 1.1%); format: functional
[21] = system: Quadruplex DNA; test: Binding affinity to pre-annealed c-MYC G-quadruplex (unknown origin) assessed as hypochromacity at 20 uM in 10 mM Tris.HCl buffer containing 100 mM KCl at pH 7.4 by UV/Visible spectroscopy; format: nucleic-acid assay; conditions: unidentified; summary of the method: as §3
[22] = system: HeLa; test: Cell cycle arrest in human HeLa cells assessed as accumulation at G2/M phase at 5 uM incubated for 24 hrs by propidium iodide staining based flow cytometry (reference value: 25.5%); format: functional
[23] = system: unidentified; test: Selectivity for 5'-FAM and 3'-TAMRA-labeled c-MYC G-quadruplex (unknown origin) over 5'-FAM and 3'-TAMRA-labeled c-KIT2 G-quadruplex (unknown origin)
[24] = system: HeLa; test: Effect on GAPDH mRNA expression in human HeLa cells at 1 to 5 uM incubated for 24 hrs by RT-PCR method; format: ADME, cell-based
[25] = system: HeLa; test: Cell cycle arrest in human HeLa cells assessed as accumulation at subG1 phase at 5 uM incubated for 24 hrs by propidium iodide staining based flow cytometry (reference value: 2.2%); format: functional
[26] = biological target: Quadruplex DNA; test: Binding affinity to pre-annealed k-RAS G-quadruplex (unknown origin) in 100 mM KCl, 10 mM Tris.HCl at pH 7.4 by fluorescence spectroscopy relative to untreated control; format: nucleic-acid assay, unidentified; summary of the method: as §1
[27] = system: Quadruplex DNA; test: Stabilization of c-MYC G-quadruplex in human HeLa cells assessed as reduction in c-MYC mRNA level at 5 uM incubated for 24 hrs by RT-PCR method; format: cell-based; set-up: scale not given: the % may be the effect or the level left
Summary of the method: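 qRT-PCR on HeLa cells treated 24 h at 1.0, 2.5 or 5.0 μM. c-MYC mRNA was normalised to GAPDH and compared with 0.1% DMSO-treated control.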

[28] = system: HeLa; test: Cytotoxicity against human HeLa cells incubated for 24 hrs by MTT assay; format: functional, cell-based
Summary of the method: (§5)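 MTT growth-inhibition assay in HeLa, A549 and mouse C2C12 cells. Cells given 0.1% DMSO served as control. IC50 values were reported.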

[29] = system: Quadruplex DNA; test: Stabilization of 5'-FAM and 3'-TAMRA-labeled c-MYC G-quadruplex (unknown origin) assessed as change in melting temperature at 1 uM by FRET assay; format: nucleic-acid assay; conditions: unidentified; summary of the method: as §2
[30] = system: Quadruplex DNA; test: Stabilization of c-MYC G-quadruplex in human HeLa cells assessed as reduction in c-MYC mRNA level at 5 uM incubated for 24 hrs by Western blot method; format: cell-based; set-up: scale not given: the % may be the effect or the level left; conditions: in the assay text read “c-MYC protein level” for “c-MYC mRNA level”
Summary of the method: (§6)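 Western blot of HeLa lysates after 24 h at 1, 2.5 or 5 μM, with DMSO control. c-MYC was probed, GAPDH served as loading control, and bands were quantified by densitometry.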

[31] = system: Quadruplex DNA; test: Stabilization of 5'-FAM and 3'-TAMRA-labeled c-KIT2 G-quadruplex (unknown origin) assessed as change in melting temperature at 1 uM in presence of 100 nM to 10 uM dsDNA by FRET assay; format: nucleic-acid assay; conditions: unidentified
[32] = system: A549; test: Cytotoxicity against human A549 cells incubated for 24 hrs by MTT assay; format: functional, cell-based; conditions: A549, 24 h; summary of the method: as §5
[33] = system: dsDNA; test: Stabilization of 5'-FAM and 3'-TAMRA-labeled dsDNA (unknown origin) assessed as change in melting temperature at 1 uM by FRET assay; format: nucleic-acid assay; summary of the method: as §2
[34] = system: Quadruplex DNA; test: Stabilization of 5'-FAM and 3'-TAMRA-labeled c-MYC G-quadruplex (unknown origin) assessed as change in melting temperature at 3 uM by FRET assay; format: nucleic-acid assay; conditions: unidentified; summary of the method: as §2
[35] = Drug localization in cytoplasm of human HeLa cells at 5 uM incubated for 2 hrs by fluorescence microscopy; format: ADME, subcellular
Summary of the method: (§7)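 Intrinsic ligand fluorescence imaged by fluorescence microscopy in HeLa cells after 2 h at 5.0 μM. Merged images were used to assign nuclear versus cytoplasmic localisation.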

[36] = system: Quadruplex DNA; test: Binding affinity to c-MYC G-quadruplex (unknown origin) assessed as induction of line broadening of imino protons by 1H-NMR spectroscopy; format: nucleic-acid assay; conditions: unidentified; summary of the method: as §4
[37] = system: C2C12; test: Cytotoxicity against mouse C2C12 cells incubated for 24 hrs by MTT assay; format: cell-based; conditions: C2C12, 24 h; summary of the method: as §5
[38] = system: Quadruplex DNA; test: Stabilization of 5'-FAM and 3'-TAMRA-labeled k-RAS G-quadruplex (unknown origin) assessed as change in melting temperature at 1 uM by FRET assay; format: nucleic-acid assay; conditions: unidentified; summary of the method: as §2
[39] = system: HeLa; test: Effect on GAPDH protein expression in human HeLa cells at 1 to 5 uM incubated for 24 hrs by Western blot method; format: ADME, cell-based; summary of the method: as §6
[40] = Drug localization in nucleus of human HeLa cells at 5 uM incubated for 2 hrs by fluorescence microscopy; format: ADME, subcellular; summary of the method: as §7
[41] = system: Quadruplex DNA; test: Binding affinity to pre-annealed c-MYC G-quadruplex (unknown origin) assessed as increase in fluorescence intensity at 1 uM in 100 mM KCl, 10 mM Tris.HCl at pH 7.4 by fluorescence spectroscopy relative to untreated control; format: nucleic-acid assay; conditions: unidentified; summary of the method: as §1
[42] = system: HeLa; test: Cell cycle arrest in human HeLa cells assessed as accumulation at G0/G1 phase at 5 uM incubated for 24 hrs by propidium iodide staining based flow cytometry (reference value: 61.5%); format: functional
[43] = system: Quadruplex DNA; test: Stabilization of 5'-FAM and 3'-TAMRA-labeled c-KIT1 G-quadruplex (unknown origin) assessed as change in melting temperature at 1 uM in presence of 100 nM to 10 uM dsDNA by FRET assay; format: nucleic-acid assay; conditions: unidentified

Kd [3]: 19.4 µM
Selectivity ratio [4]: 3 to 5
Kd [5]: 21.4 µM
Selectivity ratio [6]: 3 to 5
Activity [7]: Active
Activity [8]: inactive
Kd [9]: 22.6 µM
ΔTm [10]: 9 °C
Activity [12]: Active
ΔTm [13]: 7 °C
Activity [15]: inactive
Activity [16]: inactive
Activity [17]: Active
Kd [18]: 14.1 µM
Activity [19]: inactive
Activity [21]: 18%
Selectivity ratio [23]: 3 to 5
Kd [26]: 13 µM
ΔTm [29]: 15 °C
Activity [31]: Active
ΔTm [33]: 1 °C
ΔTm [34]: 23 °C
Drug uptake [35]: Active
Activity [36]: Active
ΔTm [38]: 18 °C
Drug uptake [40]: Active
fold change (FC) [41]: 1.2
Activity [43]: Active
SMILES: CN(C)CCCNC(=O)c1ccc(Nc2ccc(-c3ccc(Nc4ccc(C(=O)NCCCN(C)C)cc4)c4ccccc34)c3ccccc23)cc1
Activity [1]: 5.3%
Activity [2]: 3.6%
Activity [11]: 0.5%
Activity [14]: Active
Activity [20]: 37.9%
Activity [22]: 8.6%
Activity [24]: Non-Toxic
Activity [25]: 39.2%
Activity [27]: 27%
IC50 [28]: 7.24 µM
Activity [30]: 36%
IC50 [32]: ≥ 40 µM
IC50 [37]: ≥ 40 µM
Activity [39]: Non-Toxic
Activity [42]: 46.9%
